The nature of series [1]: melting temperature; fluorescence melt of hairpins on a sequencing array, two-state fit, raised by 9.35 °C to match UV melts. The following applies: sodium 0.088 M. The essentials:
(§1)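 Cy3 signals were normalised both to pre-quench Cy3 and to control constructs. They came from library hairpins carrying annealed Cy3 and quencher oligos on a sequenced MiSeq flow cell, imaged in 50 mM Na-HEPES pH 8.0, 25 mM NaCl, in 2.5 °C steps up to 60 °C. Bootstrapped two-state fits gave melting temperature and folding enthalpy, and four replicates were combined by inverse variance. Fitted temperatures were then raised by 9.35 °C to match UV melts.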

The nature of series [2]: folding enthalpy; higher = less favourable; fluorescence melt of hairpins on a sequencing array, two-state fit. To be noted: sodium 0.088 M. The essentials: as §1

The values that follow come from the array DNA melting data of Ke et al. (doi:10.1101/2024.01.08.574731).

For GATCACTATTGTGATC ((((((....)))))), the Tm in series [1] was found to be 58.3 °C. Further, the folding enthalpy in series [2] was -37.8 kcal/mol.
In the same order, the values of GATCTTTGGTAAGATC ((((((....)))))) are 42.5 °C and -30.8 kcal/mol.
Take GATCAGTCGGCTGATC ((((((....)))))): the Tm in series [1] was 51.5 °C. Moreover, the folding enthalpy in series [2] is -46.8 kcal/mol.
In the same order, the values of GCCAGGCGAAAGCCTTGC ((.((((....)))).)) are 56.9 °C and -20 kcal/mol.
In the case of GTGGACGGAAACGTTCAC (((.(((....))).))), the Tm in series [1] came out at 55 °C. For the same sequence, the folding enthalpy in series [2] is -42.2 kcal/mol.
In the same order, the values of GGCTACGAAAGTAGAGCC ((((((....)))..))) are 49.5 °C and -20 kcal/mol.
In the same order, the values of GAGCAGCGAAAGCTCTC (((.(((....)))))) are 47.4 °C and -17.6 kcal/mol.
In the same order, the values of CGACATCGGAAACGATCG (((..(((....)))))) are 34 °C and -12.7 kcal/mol.
Regarding GATCTAGCGGTAGATC ((((((....)))))), the Tm in series [1] was found to be 44 °C. For the same sequence, the folding enthalpy in series [2] was -32.2 kcal/mol.
In the same order, the values of GTGGGCGAAAGCCTTCAC ((((((....)))..))) are 33.1 °C and -12.7 kcal/mol.
In the same order, the values of GATCTTTATTAAGATC ((((((....)))))) are 43.5 °C and -34.2 kcal/mol.
In the same order, the values of GACGATGGAAACATCGCC (.(((((....))))).) are 47.3 °C and -17.9 kcal/mol.
As for GTACGAGGAAACTCGTGC (.(((((....))))).), the Tm in series [1] amounted to 52 °C. Further, the folding enthalpy in series [2] is -39.2 kcal/mol.
For the sequence GTTGGTGGAAACGCCAAC (((((.(....).))))), the Tm in series [1] came out at 54.4 °C. For the same sequence, the folding enthalpy in series [2] was -40 kcal/mol.
As to GATCCTTTTAAGGATC ((((((....)))))), the Tm in series [1] was 57.9 °C. Moreover, in series [2], the folding enthalpy is -36.6 kcal/mol.
In the case of GCTAGTGGAAACATTGGC ((.(.((....)).).)), the Tm in series [1] was 28.2 °C. Also, in series [2], the folding enthalpy was -10.7 kcal/mol.
In the same order, the values of CGAACGGAAACGTAATCG ((((((....)))..))) are 24.5 °C and -8.82 kcal/mol.
As to GGCGCCGAAAGGCGAGCC ((((((....)))..))), the Tm in series [1] amounted to 57.6 °C. Moreover, the folding enthalpy in series [2] is -11.4 kcal/mol.
Turning to GATCGACCCCTCGATC ((((((....)))))), in series [1], the Tm turned out to be 51.7 °C. In addition, the folding enthalpy in series [2] is -47.5 kcal/mol.
As for GCACCACCGAAAGGTTGC (((..(((....)))))), the Tm in series [1] was determined as 39.5 °C. Further, in series [2], the folding enthalpy was -15.9 kcal/mol.
In the same order, the values of GCAGCGCGAAAGCACGGC ((.(.((....)).).)) are 53.9 °C and -22.9 kcal/mol.
Consider GCTGGGCGAAAGCTTAGC (((..((....))..))), for which the Tm in series [1] came out at 50.5 °C. The folding enthalpy in series [2] is -23 kcal/mol.
Regarding GATCCCTTTGGGGATC ((((((....)))))), in series [1], the Tm worked out at 62.8 °C. Besides, in series [2], the folding enthalpy was -46 kcal/mol.
In the same order, the values of GATCCCGGTGGGGATC ((((((....)))))) are 59.3 °C and -40.2 kcal/mol.
In the same order, the values of GTGCTGGAAACAGCAC ((((((....)))))) are 67.6 °C and -33.2 kcal/mol.
In the same order, the values of GCAAGTGGAAACGTTTGC ((((..(....)..)))) are 34.4 °C and -20.4 kcal/mol.
As to GAGCCCGAAAGGGCCTC ((((((....))).))), in series [1], the Tm was 58.9 °C. The folding enthalpy in series [2] was -8.72 kcal/mol.
In the same order, the values of GAGACCGGAAACGGCCTC (((.(((....))).))) are 50.8 °C and -28.1 kcal/mol.
In the case of GTGGAGGGAAACCTCTGC (..((((....))))..), in series [1], the Tm is 37.6 °C. Also, the folding enthalpy in series [2] is -19.2 kcal/mol.
In the same order, the values of GATCAGATGTCTGATC ((((((....)))))) are 49.7 °C and -41.8 kcal/mol.
For the sequence GGGGGAACGAAAGTTCCC (((..(((....)))))), the Tm in series [1] was 64.3 °C. Moreover, the folding enthalpy in series [2] is -8.07 kcal/mol.
In the same order, the values of GTACCGCGAAAGCGTAC (((.(((....)))))) are 51.1 °C and -14.1 kcal/mol.
In the same order, the values of CGGTCGGAAACGACCCCG ((((((....)))..))) are 37.3 °C and -9.36 kcal/mol.
In the same order, the values of GGGGACGAAAGTCTACCC ((((((....)))..))) are 47.2 °C and -17.9 kcal/mol.
For the sequence GATCATGGTGATGATC ((((((....)))))), the Tm in series [1] came out at 49 °C. In series [2], the folding enthalpy is -39.4 kcal/mol.
In the same order, the values of GATCCTGGAAAGGATC ((((((....)))))) are 59.5 °C and -35.6 kcal/mol.
In the same order, the values of GCCGCCGGAAACGACGGC ((((.((....)).)))) are 67 °C and -33.7 kcal/mol.
